Assay results taken from ChEMBL document CHEMBL3045178, “Metabolites from Aspergillus fumigatus, an endophytic fungus associated with Melia azedarach, and their antifungal, antifeedant, and toxic activities” (J Agric Food Chem, 2012).
Values after ≈ are worked out from the molar mass of the structure shown.

How the values were obtained:
[1] = Toxicity in Artemia salina (brine shrimp) […]; assay type: organism-based; details: in vivo
[2] = test system: Colletotrichum gloeosporioides; experiment: Antifungal activity against Colletotrichum gloeosporioides at 28 degC after 48 hr microbroth dilution method; assay type: functional
In short: (§1)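 Plant-pathogenic fungi isolated from infected plant organs. Fungi grown 18 h in PD medium at 28 ± 0.5 °C and 150 rpm, then diluted to about 1 × 10^6 CFU in PD medium. Compounds at 2 mg/mL DMSO stock, serially diluted in triplicate in PD medium in 96-well plates before the fungal suspension was added. DMSO served as negative control. After 48 h at 28 ± 0.5 °C, MIC taken as the lowest concentration with no visible growth.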

Botrytis cinerea = experiment: Antifungal activity against Botryotinia fuckeliana at 28 degC after 48 hr microbroth dilution method; assay type: functional; in short: as §1
Alternaria alternata = experiment: Antifungal activity against Alternaria alternata at 28 degC after 48 hr microbroth dilution method; assay type: functional; in short: as §1
Fusarium solani = experiment: Antifungal activity against Fusarium solani at 28 degC after 48 hr microbroth dilution method; assay type: functional; in short: as §1
Alternaria solani = experiment: Antifungal activity against Alternaria solani at 28 degC after 48 hr microbroth dilution method; assay type: functional; in short: as §1
[3] = test system: Fusarium oxysporum f. sp. niveum; experiment: Antifungal activity against Fusarium oxysporum f. sp. niveum at 28 degC after 48 hr microbroth dilution method; assay type: functional; in short: as §1
[4] = test system: Fusarium oxysporum f. sp. vasinfectum; experiment: Antifungal activity against Fusarium oxysporum f. sp. vasinfectum at 28 degC after 48 hr microbroth dilution method; assay type: functional; in short: as §1
Fusarium graminearum = experiment: Antifungal activity against Fusarium graminearum at 28 degC after 48 hr microbroth dilution method; assay type: functional
In short: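 Microbroth dilution in PD medium. Fungi were grown 18 h at 28 ± 0.5 °C and 150 rpm, then diluted to about 1 × 10^6 CFU. Compounds (2 mg/mL DMSO stock) were serially diluted in triplicate and fungal suspension added. Incubated 48 h at 28 ± 0.5 °C. MIC was the lowest concentration with no visible growth. Controls: DMSO, carbendazim, hymexazol.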

Mythimna separata = experiment: Antifeedant activity against Mythimna separata (Oriental armyworm) larvae assessed as antifeedant index by area of the leaf consumed; assay type: functional; design: concentration or dose not given beside the values
In short: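 Positive control prepared at 10 mg/mL in acetone; leaves treated with acetone alone served as control. Ten treated leaves and 10 larvae per Petri dish lined with moistened filter paper. Held at 25 ± 2 °C, 12L:12D, 65−80% rh. Leaf area consumed recorded after 48 h. AFI = (C − T)/C × 100%, from control and treated areas consumed. Three repetitions.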

With `C[C@@H]1NC(=O)[C@@H]2CCCN2C1=O` the LC50 [1] was greater than 100 µg/mL.
Work on `O=C1CNC(=O)[C@H](Cc2ccccc2)N1` yielded an LC50 [1] greater than 100 µg/mL.
With `C[C@@H]1NC(=O)[C@H]2CCCN2C1=O` the LC50 [1] was greater than 100 µg/mL.
For `O=C1N[C@@H](CO)C(=O)N2CCC[C@@H]12`, the LC50 [1] was greater than 100 µg/mL.
Molecule `O=C1N[C@@H](CO)C(=O)N2C[C@H](O)C[C@@H]12` has an LC50 [1] greater than 100 µg/mL.
With `CC(C)C[C@@H]1NC(=O)[C@@H]2CC(O)CN2C1=O` (stereo not given in full) the LC50 [1] was greater than 100 µg/mL.
`O=C1N[C@@H](Cc2ccccc2)C(=O)N2C[C@H](O)C[C@H]12` showed an LC50 [1] greater than 100 µg/mL.
With `C[C@@H]1NC(=O)CNC1=O` the LC50 [1] was greater than 100 µg/mL.
`COc1ccc2c3c([nH]c2c1)[C@H](CC(C)(C)O)N1C(=O)[C@@H]2CCCN2C(=O)[C@@]1(O)[C@H]3O` showed an MIC [2] of 25 µg/mL (≈ 58.2 µM), an MIC (Botrytis cinerea) of 25 µg/mL (≈ 58.2 µM) and an LC50 [1] of 73.2 µg/mL (≈ 170 µM). It also gave an MIC (Alternaria alternata) of 25 µg/mL (≈ 58.2 µM), an MIC (Fusarium solani) of 50 µg/mL (≈ 116 µM) and an MIC (Alternaria solani) of 25 µg/mL (≈ 58.2 µM). For the same molecule, the MIC [3] was 25 µg/mL (≈ 58.2 µM), the MIC [4] was 50 µg/mL (≈ 116 µM) and the MIC (Fusarium graminearum) was 25 µg/mL (≈ 58.2 µM).
Work on `COc1ccc2c3c([nH]c2c1)[C@H](CC(C)(C)O)N1C(=O)[C@@H]2CCCN2C(=O)[C@@]1(O)[C@H]3OC` yielded an MIC [2] of 6.25 µg/mL (≈ 14.1 µM), an MIC (Botrytis cinerea) of 6.25 µg/mL (≈ 14.1 µM) and an LC50 [1] of 60.7 µg/mL (≈ 137 µM). The MIC (Alternaria alternata) was 6.25 µg/mL (≈ 14.1 µM), the MIC (Fusarium solani) was 25 µg/mL (≈ 56.4 µM) and the MIC (Alternaria solani) was 6.25 µg/mL (≈ 14.1 µM). For the same molecule, the MIC [3] was 12.5 µg/mL (≈ 28.2 µM), the MIC [4] was 25 µg/mL (≈ 56.4 µM) and the MIC (Fusarium graminearum) was 6.25 µg/mL (≈ 14.1 µM).
Molecule `COc1ccc2c(c1)N[C@@]1(C2=O)[C@H](C=C(C)C)N2C(=O)[C@@H]3CCCN3C(=O)[C@]2(O)[C@H]1O` has an LC50 [1] greater than 100 µg/mL and an AFI (Mythimna separata) of 5%.
For `O=C1[C@@H]2C[C@@H](O)CN2C(=O)[C@@H]2CCCN12`, the LC50 [1] was greater than 100 µg/mL.
Work on `C[C@@H]1NC(=O)[C@@H]2C[C@@H](O)CN2C1=O` yielded an LC50 [1] of 66.1 µg/mL (≈ 359 µM).
With `O=C1C[C@@H](O)[C@H](O)c2cccc(O)c21` (relative stereo) the LC50 [1] was greater than 100 µg/mL.
With `O=C1C[C@@H](O)[C@@H](O)c2cccc(O)c21` (relative stereo) the LC50 [1] was greater than 100 µg/mL.
For `C[C@@H]1N[C@H]2N(C1=O)c1ccccc1[C@@]2(O)C[C@@H]1C(=O)N[C@](C)(O)c2nc3ccccc3c(=O)n21` [3-HYDROXYFUMIQUINAZOLINE A], the MIC [2] was 12.5 µg/mL (≈ 27.1 µM), the MIC (Botrytis cinerea) was 12.5 µg/mL (≈ 27.1 µM) and the LC50 [1] was 80.8 µg/mL (≈ 175 µM). It also gave an MIC (Alternaria alternata) of 12.5 µg/mL (≈ 27.1 µM), an MIC (Fusarium solani) of 100 µg/mL (≈ 217 µM) and an AFI (Mythimna separata) of 7.5%. The MIC (Alternaria solani) was 12.5 µg/mL (≈ 27.1 µM), the MIC [3] was 50 µg/mL (≈ 108 µM) and the MIC [4] was 50 µg/mL (≈ 108 µM). The MIC (Fusarium graminearum) was 12.5 µg/mL (≈ 27.1 µM).
With `O=C1CCC(O)c2cccc(O)c21` (stereo not given) [4,8-DIHYDROXY-1-TETRALONE] the MIC [2] was 12.5 µg/mL (≈ 70.2 µM), the MIC (Botrytis cinerea) was 12.5 µg/mL (≈ 70.2 µM) and the LC50 [1] was 52.7 µg/mL (≈ 296 µM). It also gave an MIC (Alternaria alternata) of 12.5 µg/mL (≈ 70.2 µM), an MIC (Fusarium solani) of 50 µg/mL (≈ 281 µM) and an MIC (Alternaria solani) of 12.5 µg/mL (≈ 70.2 µM). The MIC [3] was 25 µg/mL (≈ 140 µM), the MIC [4] was 50 µg/mL (≈ 281 µM) and the MIC (Fusarium graminearum) was 12.5 µg/mL (≈ 70.2 µM).
In the case of `O=C1N[C@@H](Cc2c[nH]c3ccccc23)C(=O)N2CCC[C@@H]12` [BREVIANAMIDE F], the LC50 [1] is reported as 83.7 µg/mL (≈ 295 µM).
`COC(=O)Nc1nc2ccccc2[nH]1` [CARBENDAZIM] showed an MIC [2] of 6.25 µg/mL (≈ 32.7 µM), an MIC (Botrytis cinerea) of 12.5 µg/mL (≈ 65.4 µM) and an MIC (Alternaria alternata) of 6.25 µg/mL (≈ 32.7 µM). It also gave an MIC (Fusarium solani) of 25 µg/mL (≈ 131 µM), an MIC (Alternaria solani) of 12.5 µg/mL (≈ 65.4 µM) and an MIC [3] of 12.5 µg/mL (≈ 65.4 µM). For the same molecule, the MIC [4] was 25 µg/mL (≈ 131 µM) and the MIC (Fusarium graminearum) was 6.25 µg/mL (≈ 32.7 µM).
